ChEMBL document CHEMBL2346557 (Bioorg Med Chem, 2013)
Calls of active or inactive are those of the source. The rule behind the calls is not given here.

Legend:
Assay type in all cases: cell-based
[1] = target: T1, Glucocorticoid receptor (Mus musculus) (UniProt P06537); experiment: Induction of glucocorticoid receptor nuclear translocation in mouse C2C12 cells at 1 x 10^-5 to 1.69 x 10^-10 M by chemiluminescence assay relative to control
T1 sequence (whole entry): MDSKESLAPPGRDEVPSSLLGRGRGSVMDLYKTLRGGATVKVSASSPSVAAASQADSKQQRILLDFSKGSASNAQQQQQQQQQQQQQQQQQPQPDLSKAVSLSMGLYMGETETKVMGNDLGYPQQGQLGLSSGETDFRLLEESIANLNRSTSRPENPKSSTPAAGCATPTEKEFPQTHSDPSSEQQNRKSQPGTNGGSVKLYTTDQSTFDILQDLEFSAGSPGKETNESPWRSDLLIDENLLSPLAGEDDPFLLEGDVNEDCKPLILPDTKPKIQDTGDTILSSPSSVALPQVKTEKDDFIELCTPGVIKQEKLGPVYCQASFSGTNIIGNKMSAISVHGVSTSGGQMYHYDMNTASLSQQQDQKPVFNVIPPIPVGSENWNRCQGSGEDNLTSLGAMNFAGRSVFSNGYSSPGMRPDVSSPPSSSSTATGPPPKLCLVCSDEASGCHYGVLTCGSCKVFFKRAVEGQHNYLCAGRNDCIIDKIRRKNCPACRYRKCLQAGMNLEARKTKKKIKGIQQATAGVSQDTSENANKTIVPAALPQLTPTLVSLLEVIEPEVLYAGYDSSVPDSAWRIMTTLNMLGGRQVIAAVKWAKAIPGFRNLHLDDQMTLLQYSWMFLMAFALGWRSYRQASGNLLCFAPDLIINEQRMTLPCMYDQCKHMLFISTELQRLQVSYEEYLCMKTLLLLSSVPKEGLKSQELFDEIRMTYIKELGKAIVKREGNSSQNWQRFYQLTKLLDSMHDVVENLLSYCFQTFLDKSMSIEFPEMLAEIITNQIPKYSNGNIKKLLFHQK
Outline: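 GR nuclear translocation measured by DiscoveRx in PathHunter cells using enzyme-fragment complementation. ProLink-tagged GR recruits a nuclear steroid receptor co-activator peptide fused to the enzyme acceptor, giving a chemiluminescent signal.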

[2] = Inhibition of TNFalpha-induced NFkappaB activation in mouse C2C12 cells incubated for 24 hrs prior to TNFalpha induction measured after 24 hrs by luciferase reporter gene assay
Outline: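 C2C12 myoblasts in growth medium and myotubes in differentiating medium, each stably carrying an NF-κB response element–luciferase reporter. Cells were washed, lysed and luciferase read; TNF-α alone was set as 100%. IC50 was calculated. SD shown.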

[3] = target: T2, Glucocorticoid receptor (Homo sapiens) (UniProt P04150); experiment: Transactivation of glucocorticoid receptor in HEK293 cells co-transfected with GRE assessed as induction of GRE-dependent gene expression at 100 ug/ml after 6 hrs by luciferase reporter gene assay
T2 sequence (whole entry): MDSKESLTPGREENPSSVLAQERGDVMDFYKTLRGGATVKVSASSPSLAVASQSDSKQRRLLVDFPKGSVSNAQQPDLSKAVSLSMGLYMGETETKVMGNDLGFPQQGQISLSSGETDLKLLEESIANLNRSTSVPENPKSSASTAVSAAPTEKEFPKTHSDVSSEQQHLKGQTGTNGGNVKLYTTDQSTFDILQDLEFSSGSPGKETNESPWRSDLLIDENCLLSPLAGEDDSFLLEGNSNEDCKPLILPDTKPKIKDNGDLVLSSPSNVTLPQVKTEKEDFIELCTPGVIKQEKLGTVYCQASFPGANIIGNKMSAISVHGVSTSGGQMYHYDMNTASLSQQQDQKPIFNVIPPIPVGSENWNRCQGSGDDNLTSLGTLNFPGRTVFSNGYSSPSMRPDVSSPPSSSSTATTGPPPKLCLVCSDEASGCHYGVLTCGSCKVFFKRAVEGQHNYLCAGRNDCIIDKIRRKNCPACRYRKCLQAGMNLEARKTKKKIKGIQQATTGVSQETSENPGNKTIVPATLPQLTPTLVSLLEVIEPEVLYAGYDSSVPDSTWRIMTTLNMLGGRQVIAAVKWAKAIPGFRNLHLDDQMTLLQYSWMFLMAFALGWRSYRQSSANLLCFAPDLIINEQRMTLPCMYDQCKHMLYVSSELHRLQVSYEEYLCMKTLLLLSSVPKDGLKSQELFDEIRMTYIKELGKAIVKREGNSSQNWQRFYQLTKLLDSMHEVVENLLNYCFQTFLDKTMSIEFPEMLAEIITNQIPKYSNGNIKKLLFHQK
Outline: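 HEK-293 cells stably transfected with a GRE-driven luciferase reporter were exposed to drug at 0.01–100 μg/ml for 6 h. Cells were washed with PBS and lysed, and luciferase activity was measured by luminometer.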

C2C12 = experiment: Cytotoxicity against mouse C2C12 cells assessed as cell viability at 0.01 to 100 ug/mL after 24 hrs by MTT assay; conditions: c2c12, 24 h
Outline: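 MTT viability run on C2C12 cells grown and treated alongside the NF-κB reporter plates, with drug at 0.01–100 µg/ml and DMSO vehicle. Viability is expressed as percent of untreated cells. A one-way repeated-measures ANOVA tested for a concentration effect.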

Structure (SMILES) | Activity [1] | EC50 [2] | Activity [3] | Activity (C2C12)
C[C@]12C=CC(=O)C=C1CC[C@@H]1C2=CC[C@]2(C)C(C(=O)CO)=CC[C@@H]12 | 16.7% | 495 nM | – | –
CC(=O)OCC(=O)[C@@]1(O)CC[C@H]2[C@@H]3CCC4=CC(=O)CC[C@]4(C)C3=CC[C@@]21C | 51.5% | – | inactive | –
CC(=O)OCC(=O)[C@H]1[C@H](C)C[C@H]2[C@@H]3CCC4=CC(=O)C=C[C@]4(C)C3=CC[C@@]21C | 48.8% | 54.1 nM | inactive | Non-toxic
C[C@H]1C[C@H]2[C@@H]3CCC4=CC(=O)C=C[C@]4(C)C3=CC[C@]2(C)[C@@]1(O)C(=O)CO | 44.5% | – | – | Non-toxic
CN1CCN(CC(=O)[C@@]2(O)CC[C@H]3[C@@H]4CCC5=CC(=O)CC[C@]5(C)C4=CC[C@@]32C)CC1 | 23.5% | 5780 nM | – | –
CCCN(CCC)CC(=O)[C@@]1(O)CC[C@H]2[C@@H]3CCC4=CC(=O)CC[C@]4(C)C3=CC[C@@]21C | 21.8% | – | – | –
C[C@]12C=CC(=O)C=C1CC[C@@H]1C2=CC[C@@]2(C)[C@H]1CC[C@]2(O)C(=O)CO | 57.6% | 129 nM | – | –

The next lines start with results.

Activity [1] | Structure (SMILES) | EC50 [2] | Activity [3] | Activity (C2C12)
15.3% | CC(=O)OCC(=O)C1=CC[C@H]2[C@@H]3CCC4=CC(=O)C=C[C@]4(C)C3=CC[C@]12C | – | – | –
19.9% | C[C@@H]1C[C@H]2[C@@H]3CCC4=CC(=O)CC[C@]4(C)C3=CC[C@]2(C)[C@H]1C(=O)CN1CCCC1 | – | – | Non-toxic
8.5% | CCCC[C@@H]1C[C@H]2[C@@H]3CCC4=CC(=O)CC[C@]4(C)C3=CC[C@]2(C)[C@H]1C(=O)CO | > 10000 nM | – | Toxic
